Test results taken from paper PMC3608738 (Antiviral research, 2012).

Assays:
[1] = molecular target: hRNMTase (Homo sapiens, UniProt O43148); test: [3H]SAM competition binding assay
[2] = molecular target: human guanine N-7 RNA MTase (hRNMTase) (Homo sapiens, UniProt O43148); test: Inhibition of human RNA MTase; type: biochemical
[3] = molecular target: T1, WNV MTase (West Nile virus, UniProt Q9Q6P4); test: In vitro 2'-O methylation inhibition assay; type: biochemical
In short: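 2'-O methylation is followed as conversion of m7G*pppA-RNA to m7G*pppAm-RNA. Each reaction contains 1.5 μM WNV MTase, 80 μM SAM, 0.36 μM m7G*pppA-RNA substrate and a range of test compound concentrations. Products are digested with nuclease P1, and the caps are separated by TLC and quantified by PhosphorImager. Activity is taken from m7G*pppA versus m7G*pppAm, with no-compound activity set at 100%. IC50 comes from a dose–response fit; Ki comes from Cheng-Prusoff.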

[4] = system: WNV (NY99); test: Viral titer reduction assay; type: cell-based, West Nile virus; settings: A549 cells, WNV MOI 0.1, 42 h
In short: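 About 2 × 10^5 A549 cells per well are treated 24-30 h after seeding, in triplicate. Test compound, made at 2X in medium with 2% DMSO, is added, followed immediately by WNV NY99 at MOI 0.1 PFU/cell. After 42 h at 37°C, culture fluid is titred by plaque assay on confluent Vero monolayers under a 0.6% agar overlay with a neutral red second overlay. EC50 comes from nonlinear regression of the dose–response curve.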

[5] = molecular target: T1, WNV MTase; test: In vitro N7 methylation inhibition assay; type: biochemical
[6] = molecular target: T1, WNV MTase; test: [3H]SAM competition binding assay; settings: positive control, dose response
In short: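 For G-25 filtration SAM competition, 0.6 μM WNV MTase is mixed with [methyl-3H]-SAM (about 14.1 nM final) and a 3-fold dilution series of test compound starting at 60 μM. Mixtures stand 2 h at room temperature and are spun through G-25 mini-columns. The eluted MTase-bound 3H is quantified by scintillation counting. Points are run in duplicate.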

T1 sequence (Q9Q6P4 2529-2794): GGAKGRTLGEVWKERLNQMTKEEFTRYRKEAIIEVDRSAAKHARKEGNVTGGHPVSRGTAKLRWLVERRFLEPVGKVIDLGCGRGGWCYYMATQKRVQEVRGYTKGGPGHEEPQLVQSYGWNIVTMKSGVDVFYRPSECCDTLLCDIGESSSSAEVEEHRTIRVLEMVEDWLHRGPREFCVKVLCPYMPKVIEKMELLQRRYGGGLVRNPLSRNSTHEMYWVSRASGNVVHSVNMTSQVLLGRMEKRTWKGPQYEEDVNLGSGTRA
Sequence of hRNMTase (O43148 whole entry): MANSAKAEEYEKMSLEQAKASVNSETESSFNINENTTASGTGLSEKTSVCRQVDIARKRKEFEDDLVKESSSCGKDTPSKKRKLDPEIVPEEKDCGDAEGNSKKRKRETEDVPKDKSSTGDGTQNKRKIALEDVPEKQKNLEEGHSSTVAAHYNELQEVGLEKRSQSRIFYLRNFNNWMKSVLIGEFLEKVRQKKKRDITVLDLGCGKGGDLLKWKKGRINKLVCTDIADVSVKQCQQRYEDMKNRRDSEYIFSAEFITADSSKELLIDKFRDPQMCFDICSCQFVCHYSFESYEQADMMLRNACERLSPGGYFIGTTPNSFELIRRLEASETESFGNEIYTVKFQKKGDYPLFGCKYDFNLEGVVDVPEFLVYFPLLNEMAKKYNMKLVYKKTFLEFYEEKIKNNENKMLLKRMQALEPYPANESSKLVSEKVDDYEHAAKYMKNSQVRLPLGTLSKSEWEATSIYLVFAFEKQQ
Sequence of human guanine N-7 RNA MTase (hRNMTase) (O43148 whole entry): as above

| SMILES | Inhibition of [3H]SAM binding to hRNMTase (in words) ([1]; 300 μM compound) | Inhibition of hRNMTase activity (in words) ([2]; even at 300 μM compound concentration) | Hill coef. (2'-O) ([3]; dose-response curve of 2'-O MTase inhibition) | Fold lower Ki than GRL-001 (2'-O inhibition) ([3]; relative to GRL-001) [fold] | Concentration giving one logarithmic order of reduction in the WNV replication [4] [μM] | Inhibition of N-7 MTase activity (in words) [5] | Hill coef. (N-7) ([5]; dose-response curve of N-7 MTase inhibition) | Fold lower Ki than GRL-001 (N-7 inhibition) ([5]; relative to GRL-001) [fold] | Inhibition of [3H]SAM binding to hRNMTase (in words) ([1]; control, dose response) | IC50 [2] [µM] | Inhibition of 3H-labeled SAM-MTase complex formation (in words) [6] |
| --- | --- | --- | --- | --- | --- | --- | --- | --- | --- | --- | --- |
| CCOC(=O)[C@@](C)(O)[C@@H]1C[C@@H](CO[Si](c2ccccc2)(c2ccccc2)C(C)(C)C)O[C@H]1n1cc(F)c(=O)[nH]c1=O [GRL-003] | did not inhibit | did not inhibit | 2.8 | 12 | 50 | only moderately inhibited | 0.9 | 5 |  |  |  |
| Nc1ncnc2c1ncn2[C@@H]1O[C@H](C[C@@H](N)CC[C@H](N)C(=O)O)[C@@H](O)[C@H]1O [SIN, Sinefungin, reference compound] |  |  |  |  |  |  |  |  | decreased the SAM binding very efficiently | ~41.2 | very efficiently in a dose-dependent manner |
